An excerpt weighted towards active compounds, which were near 2.5% of everything screened.
mABHD4 FP – ABHD4 (mouse) inhibition, primary FP screen. Q8VD66. purified mABHD4, FP-Rh probe fluorescence polarization. inhibition, % at 8.92 µM. actives 0.54% (n = 370,000);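 active = inhibition exceeding the mean over every tested compound plus 3 SD, cut at about 30% in these data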;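 note: 0% = plate median of compound wells and 100% = S159A mutant with DMSO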
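Assay system: mouse ABHD4 enzyme, wild type / Also added: fluorescent activity-based probe FP-Rh / Doses: single nominal dose of 8.92 µM, 0.89% DMSO final / Timing: 45 min compound pre-incubation plus 60 min probe step, 25 °C / Signal: FP readout, ex 525 nm / em 598 nm / Control set: S159A mutant/DMSO as 100%, compound-well median as 0%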
PRMT1 inh – inhibitors of human PRMT1; recombinant PRMT1, activity-based probe fluorescence polarization; inhibition, % at 2.79 µM; actives 1.3% (n = 370,000); AID 652257;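 active = inhibition above about 21% made by adding two undisclosed values, limit read from the data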
Target sequence (Q99873 whole entry, looked up): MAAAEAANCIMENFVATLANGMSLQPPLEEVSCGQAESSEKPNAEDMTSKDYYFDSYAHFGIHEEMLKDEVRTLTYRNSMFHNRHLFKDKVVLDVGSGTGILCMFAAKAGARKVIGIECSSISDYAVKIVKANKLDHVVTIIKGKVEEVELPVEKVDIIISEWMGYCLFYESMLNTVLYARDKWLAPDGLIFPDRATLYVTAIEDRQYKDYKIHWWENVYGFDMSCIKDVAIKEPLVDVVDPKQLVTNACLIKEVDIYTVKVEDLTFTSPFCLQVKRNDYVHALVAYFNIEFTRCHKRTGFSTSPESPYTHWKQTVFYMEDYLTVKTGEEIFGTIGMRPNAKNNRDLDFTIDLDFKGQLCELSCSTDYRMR
SIAE inh – blocks human sialic acid acetylesterase | SIAE FP-Rh probe binding, fluorescence polarization | inhibition, % at 9.66 µM | actives 0.69% (n = 370,000) | AID 1053197;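 active = inhibition above a cutoff: mean of compounds within the control limits plus 3 SD of those, cut at about 17% in these data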;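 note: 0% = plate median of compound wells and 100% = probe without SIAE protein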
HTRA1 inhibitor – blocks human HTRA1 serine peptidase; inhibition, % at 5.96 µM; recombinant HTRA1, FP-rhodamine activity-based probe, fluorescence polarization; Q92743; actives 0.5% (n = 340,000); AID 504803; in the data active = inhibition above about 36%;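 note: 0% = enzyme with DMSO and 100% = wells lacking enzyme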
TCR-CD3 inh – inhibitors of human TCR-CD3 interaction | AID 651800 | inhibition, % at 9.4 µM | actives 0.37% (n = 360,000) | TAMRA-labeled TCR probe fluorescence, biochemical; in the data active = inhibition above about 19%;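 note: recombinant mutant TCR 2C K166C tagged with TAMRA read by polarization; 0% = receptor in buffer alone and 100% = receptor with positive control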
SIAE inh conf – human SIAE inhibition, confirmation; shares compounds with SIAE inh; actives 13% (n = 2,300); inhibition, % at 9.66 µM; SIAE FP-Rh activity-based probe, fluorescence polarization;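 active = mean inhibition of the replicates above the hit cutoff set in the primary screen, cut at about 17% in these data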;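 note: 0% = SIAE with DMSO and probe and 100% = probe without SIAE; inhibitors lower polarization as more probe stays unbound to SIAE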
Active calls of the source: *; nt = not tested or not shown.

SMILES	mABHD4 FP	PRMT1 inh	SIAE inh	HTRA1 inhibitor	TCR-CD3 inh	SIAE inh conf
Cc1ccc(S(=O)(=O)Oc2ccccc2/C=N/N=C(N)N)cc1	-2	-3	21*	-7	6	-4
COC(=O)CC1C(=O)NCCN1C(=O)c1ccccc1 (centres undefined)	0	-4	2	-3	3	nt
O=C(Cn1c(=O)oc2cc(S(=O)(=O)N3CCCCC3)ccc21)N1CCCCC1	1	2	17*	-2	2	5
Cc1cc(NS(=O)(=O)c2ccc(NC(=O)CSc3nnc(SCc4ccc(Cl)cc4)s3)cc2)nc(C)n1	-31	3	-28	nt	nt	nt
O=C(NCC(c1ccco1)N1CCc2ccccc21)c1ccc([N+](=O)[O-])cc1 (centres undefined)	9	-1	8	3	5	nt
Cc1ccc(NC(=O)Nc2ccc3c(c2)[C@]2(CC(=O)N(CC(C)C)C2c2ccccc2)C(=O)N3C)cc1Cl (some centres undefined)	1	-4	15	nt	nt	nt
CCN(CC)c1ccc(NC(=O)c2cc3c(OC)cccc3[nH]2)cc1	10	4	25*	22	-2	12
CNC(=S)N/N=C/c1cn(Cc2ccc(F)cc2)c2ccccc12	20	1	19*	5	-1	9
CCOC(=O)CC(=O)CSc1nc2c(sc(=S)n2-c2ccc(OCC)cc2)c(=O)[nH]1	0	3	20*	-10	-3	-2
COc1ccc(Cn2ccnc2CO)cc1[N+](=O)[O-]	-2	-6	19*	0	4	3
O=C(Nc1ccccc1[N+](=O)[O-])NC1CCCCN(Cc2ccc(Cl)cc2)C1=O (centres undefined)	-6	-3	-3	nt	nt	nt
COc1cc(CNc2ccc3[nH]c(=O)[nH]c3c2)ccc1OCc1ccc(F)cc1	17	12	22*	7	-3	-1
O=c1cc(-c2ccccc2)oc2cc(O)ccc12	-16	-5	9	-7	-3	nt
CCc1cccc(CC)c1NC(=O)COC(=O)c1cccc(S(=O)(=O)N2CCc3ccccc3C2)c1	1	-1	1	2	1	nt
CC(C)c1nnc(NC(=O)c2nc(S(=O)(=O)Cc3ccccc3F)ncc2Cl)s1	2	7	2	nt	3	nt
COc1ccc(NC(=O)Nc2ccc3c(c2)C(=O)N([C@H](C)CO)C[C@H](C)[C@@H](CN(C)S(=O)(=O)c2ccc(OC)cc2)O3)cc1	-2	-1	22*	-9	1	-4
S=C(NCCCc1cnc[nH]1)NCCCN(Cc1ccc(Cl)cc1)c1ccc(Br)cn1	9	0	17*	nt	-3	27*
C=CCN(C(=O)[C@@H](C)[C@@H](O)c1ccc(Cl)cc1)c1ccccc1	0	-5	-2	nt	nt	nt
CS(=O)(=O)NCCCCCCNS(C)(=O)=O	-5	-4	17*	4	4	0
CC(CCN1CCC(C(O)(c2ccccc2)c2ccccc2)CC1)Oc1ccc(F)cc1 (centres undefined)	2	0	-31	nt	nt	nt
CCCCNC(=O)C[C@@H]1C[C@@]2(C(=O)OC)CCCCC=C2N(Cc2ccccc2)C1=O	0	0	22*	nt	3	0
Cn1c(CCN2CCN(c3ccccn3)CC2)nc2cc(NC(=O)COc3ccccc3)ccc21	-3	2	70*	0	0	1
CCOC(=O)c1c(NC(=O)CC2Sc3ccc(C(F)(F)F)cc3NC2=O)sc(C)c1C (centres undefined)	0	-3	11	2	-2	nt
Cc1nc2c(o1)CCc1ccccc1C2O (centres undefined)	6	-2	41*	6	2	4
COc1ccc(Nc2cc(C)c3cc([N+](=O)[O-])ccc3n2)cc1	26	-1	24*	5	-5	2
SMILES	mABHD4 FP	PRMT1 inh	SIAE inh	HTRA1 inhibitor	TCR-CD3 inh	SIAE inh conf
COc1cc(/C=C2\SC(=S)N(NC(=O)c3ccccc3O)C2=O)ccc1O	-159	5	-98	-183	-87	nt
CN(C)S(=O)(=O)c1ccc(C(=O)N2CCN(S(=O)(=O)c3ccc4c(c3)OCCO4)CC2)cc1	-1	-1	20*	11	4	1
CC(=O)c1ccccc1NC(=O)COC(=O)CCCN1C(=O)c2cccc3cccc(c23)C1=O	0	0	19*	-3	6	3
CC(=O)c1ccc2c(c1)C1C=CCC1C(c1ccc(S(=O)(=O)N3CCOCC3)cc1)N2 (centres undefined)	13	6	18*	5	-1	2
O=C(N[C@H](CO)Cc1ccccc1)[C@H]1O[C@@H](n2ccc(=O)[nH]c2=O)[C@H](O)[C@@H]1O	1	3	48*	nt	-10	44*
O=C(Nc1nnc(C(F)(F)F)s1)c1c(F)cccc1F	4	0	32*	-1	0	-4
CN1C2=NC(c3ccccc3)CC(=O)N2/C(=C\c2ccccc2)C1c1ccccc1C(F)(F)F (centres undefined)	-16	1	-4	nt	nt	nt
O=C(NNc1nc2ccccc2o1)c1ccccc1	6	-4	18*	nt	7	0
O=C(/C=C/c1ccc(O)c(O)c1)OC(Cc1ccc(O)c(O)c1)C(=O)O (centres undefined)	28	20	7	9	4	nt
CCc1cccc(C)c1NC(=O)COC(=O)c1cc([N+](=O)[O-])ccc1N1CCOCC1	5	-3	19*	4	1	0
CCOC(=O)[C@@]12CCC3=C1N(CCC3)C(=O)[C@H](CC(=O)N1CCSCC1)C2	3	-3	4	nt	nt	nt
COc1ccc(/C=C/S(=O)(=O)NCCc2ccccc2)c(CNC(=O)OC(C)(C)C)c1	-17	0	12	nt	nt	nt
CCCCCCCC1CC(CSc2ncn[nH]2)OC1=O (centres undefined)	-5	0	1	-1	3	nt
CN(C)CC(=O)N[C@@H]1C[C@@H]2O[C@@H](CO)CC[C@@H]2O[C@@H]1CCc1ccc(C#Cc2ccccc2)cc1	-1	1	1	nt	nt	nt
Cc1ccc(-c2cc(C(=O)NN=Cc3ccc(F)cc3)[nH]n2)cc1C	-24	5	-4	nt	nt	nt
COC(=O)[C@]12C[C@H](CC(=O)N3CCSCC3)C(=O)N(Cc3cccc4ccccc34)C1=C[C@H](C1CCCC1)O[C@@H]2C	-6	-1	8	nt	nt	nt
COc1cccc(C(=O)NCC(=O)OCC(=O)Nc2ncc(Cl)cc2Cl)c1	4	-1	-2	6	4	nt
COC(=O)[C@H]1C[C@]2(C(/C=C(\C)CCC=C(C)C)S(=O)(=O)c3ccccc3)c3ccccc3N[C@H]2N1 (some centres undefined)	8	2	4	nt	nt	nt
Cc1ccc2c(c1)-c1c(ssc1=S)C(C)(C)N2C(=O)c1ccco1	-1	11	10	8	-2	nt
CC(C)=CCC(C)(C)CNC(=O)NC1CCCCC1	-2	1	20*	-6	2	-4
COc1ccc(NC2=Nc3cccc4cccc2c34)cc1OC	6	1	6	-7	-9	nt
CCn1cnc2c(oc3ccccc32)c1=O	-4	-4	20*	-8	0	1
COc1cc(CNc2ncnc3c2[nH]c2ccc(C)cc23)cc(OC)c1	22	-1	37*	-5	-11	13
COC(=O)c1ccccc1N(C)S(=O)(=O)c1cc2c3c(c1)CCC(=O)N3CCC2	-8	5	32*	1	-6	-2
Cc1ccc(C(=O)OCC(=O)NC2CCCCCC2)c(C)c1	4	-1	122*	-8	5	-2
COC(=O)[C@H]1C[C@@]2(c3ccccc3)c3ccccc3N[C@H]2N1	0	-3	9	nt	nt	nt

Source: PubChem
